The source made the active and inactive calls.
What was measured:
[1] = tested on: Mus musculus; assay: Antiparkinson activity in ip dosed albino CD-1 mouse assessed as inhibition of oxotremorine-induced diarrhea, and tremors; type: functional, organism-based
[2] = Neurotoxicity against ip dosed albino CD-1 mouse by rotarod test; type: toxicity, organism-based; settings: in vivo
Procedure, shortened: (§1)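 Male CD-1 mice (18-25 g), five per group, were dosed ip in distilled water. The endpoint was failure to stay for 1 min on a horizontal rod rotating at 6 rpm. Time of peak effect was determined on the rod, and TD50 was measured at that time. TD50 is given with 95% confidence limits by Litchfield-Wilcoxon.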

[3] = tested on: Mus musculus; assay: Antipsychotic activity in ip dosed albino CD-1 mouse assessed as spontaneous motor activity for 15 mins intervals for 2 hrs by conditioned avoidance test; type: functional; settings: for ED50: CD-1, ip
[4] = tested on: Mus musculus; assay: Acute toxicity in ip dosed albino CD-1 mouse assessed as mortality after 2 to 3 hrs; type: organism-based; settings: in vivo
[5] = tested on: Mus musculus; assay: Antidepressant activity in albino CD-1 mouse assessed as potentiation of L-dopa-induced effect up to 40 mg/kg, ip; type: functional, organism-based; parameters: dose 40 mg/kg
Procedure, shortened: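 Compound was given ip in distilled water to male CD-1 mice. Potentiation of stimulation induced by L-Dopa (100 mg/kg ip) was assessed.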

[6] = tested on: Mus musculus; assay: Antiparkinson activity in albino CD-1 mouse assessed as inhibition of oxotremorine-induced salivation at 100 mg/kg, ip; type: functional
Procedure, shortened: (§2)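 Five male CD-1 mice per group were pretreated ip with saline or compound 60-90 min before oxotremorine 1.0 mg/kg ip. Oxotremorine-induced hypothermia or salivation was then assessed.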

[7] = tested on: Mus musculus; assay: Anticonvulsant activity in albino CD-1 mouse assessed as protection against pentylenetetrazol-induced tonic seizure ratio at 40 mg/kg, ip administered 60 to 90 mins before pentylenetetrazol challenge relative to control; type: functional; settings: route intraperitoneal
Procedure, shortened: (§3)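 Male CD-1 mice (18-25 g), 8-10 per group, received saline (1 ml/100 g) or compound (40 mg/kg) ip 60-90 min before seizure induction. Seizures were induced by iv infusion of 0.5% pentylenetetrazole solution. The minimal (clonic) and maximal (tonic) seizure thresholds were determined.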

[8] = tested on: Mus musculus; assay: Analgetic activity in albino CD-1 mouse assessed as inhibition of thermally-induced pain at 10 to 15 mg/kg, ip relative to control; type: functional; settings: dose mg/kg 10-15; route intraperitoneal
Procedure, shortened: (§4)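 Male albino CD-1 mice (18-25 g) were given compound ip in distilled water and tested 60-90 min later on a hot wire analgetic apparatus at 50°. Reaction times were compared with saline-pretreated controls. Each point used 5 treated and 20 control mice and is reported as mean ± SEM in seconds. Statistics were analysis of variance followed by t test or Mann-Whitney U.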

[9] = tested on: Mus musculus; assay: Antiparkinson activity in albino CD-1 mouse assessed as inhibition of oxotremorine-induced diarrhea, and tremors at 5 mg/kg, ip; type: functional; parameters: scale not given: the % may be the effect or the level left; settings: route intraperitoneal
[10] = tested on: Mus musculus; assay: Toxicity in albino CD-1 mouse assessed as reduction of rectal temperature at 40 mg/kg, ip; type: organism-based; parameters: dose 40 mg/kg, route intraperitoneal; settings: in vivo
Procedure, shortened: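 Rectal temperature of male CD-1 mice was recorded by tele-thermometer with a small-animal probe at time of peak activity (60-90 min) after 40 mg/kg ip in distilled water.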

[11] = tested on: Mus musculus; assay: Antiparkinson activity in albino CD-1 mouse assessed as inhibition of oxotremorine-induced diarrhea, and tremors at 5 to 40 mg/kg, ip; type: functional, organism-based
[12] = tested on: Mus musculus; assay: Neurotoxicity against ip dosed albino CD-1 mouse assessed as time of peak effect by rotarod test; type: toxicity, organism-based; settings: in vivo; procedure, shortened: as §1
[13] = tested on: Mus musculus; assay: Neuromuscular blocking activity in albino CD-1 mouse up to 20 mg/kg, ip; type: organism-based; parameters: dose 20 mg/kg, route intraperitoneal; settings: in vivo
Procedure, shortened: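 Male CD-1 mice were dosed ip in distilled water and tested 60-90 min later. Neuromuscular blockade was judged by ability to remain on a wire mesh screen inclined at 60°.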

[14] = tested on: Mus musculus; assay: Analgetic activity in albino CD-1 mouse assessed as inhibition of thermally-induced pain at 10 to 20 mg/kg, ip; type: functional, organism-based; procedure, shortened: as §4
[15] = tested on: Mus musculus; assay: Analgetic activity in albino CD-1 mouse assessed as inhibition of thermally-induced pain at 20 to 40 mg/kg, ip relative to control; type: functional; parameters: scale not given: the % may be the effect or the level left; settings: dose mg/kg 20-40; route intraperitoneal; procedure, shortened: as §4
[16] = tested on: Mus musculus; assay: Antidepressant activity in albino CD-1 mouse assessed as inhibition of reserpine-induced sedation up to 40 mg/kg, ip; type: functional, organism-based; parameters: dose 40 mg/kg
Procedure, shortened: (§5)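 CD-1 male mice were dosed ip in distilled water 60-90 min before challenge with reserpine (4 mg/kg ip). Hypothermia, sedation and ptosis were assessed. Rectal temperature was taken with a tele-thermometer fitted with a small-animal probe.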

[17] = tested on: Mus musculus; assay: Antiparkinson activity in albino CD-1 mouse assessed as inhibition of oxotremorine-induced hypothermia at 40 mg/kg, ip; type: functional, organism-based; parameters: dose 40 mg/kg; procedure, shortened: as §2
[18] = tested on: Ileum; assay: Antispasmodic activity in guinea pig ileum assessed as inhibition of acetylcholine-induced contraction at 10^-8 to 10^-6 M; type: functional, tissue-based; settings: Cavia porcellus
Procedure, shortened: (§6)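 Isolated guinea pig ileum (both sexes) was suspended in Krebs' solution at 37 ± 0.5°, gassed with 95% O2-5% CO2. Antihistaminic, anticholinergic and nonselective antispasmodic activity were measured.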

[19] = tested on: Mus musculus; assay: Anticonvulsant activity in albino CD-1 mouse assessed as protection against pentylenetetrazol-induced clonic seizure ratio at 40 mg/kg, ip administered 60 to 90 mins before pentylenetetrazol challenge relative to control; type: functional; settings: route intraperitoneal; procedure, shortened: as §3
[20] = tested on: Mus musculus; assay: Toxicity in ip dosed albino CD-1 mouse assessed as muscle weakness and flaccidity; type: organism-based, Muscle tissue; settings: in vivo
[21] = tested on: Ileum; assay: Antispasmodic activity in guinea pig ileum assessed as inhibition of histamine-induced contraction at 10^-8 to 10^-6 M; type: functional, tissue-based; settings: Cavia porcellus; procedure, shortened: as §6
[22] = tested on: Mus musculus; assay: Antiparkinson activity in albino CD-1 mouse assessed as inhibition of oxotremorine-induced diarrhea, and tremors at 20 to 40 mg/kg, ip; type: functional; parameters: scale not given: the % may be the effect or the level left; settings: dose mg/kg 20-40; route intraperitoneal
[23] = Acute toxicity in ip dosed albino CD-1 mouse after 24 hrs; type: organism-based; settings: in vivo
Procedure, shortened: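 Male albino CD-1 mice (18-25 g), groups of eight. Each mouse got a single ip injection of compound dissolved in distilled water. Lethality was scored 24 hr after dosing. LD50 was calculated with 95% confidence limits by the Litchfield and Wilcoxon method.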

[24] = tested on: Ileum; assay: Antispasmodic activity in guinea pig ileum assessed as inhibition of barium chloride-induced spasm at 5 x 10^-7 M; type: functional; settings: Cavia porcellus; procedure, shortened: as §6
[25] = tested on: Mus musculus; assay: Antidepressant activity in albino CD-1 mouse assessed as inhibition of reserpine-induced hypothermia up to 40 mg/kg, ip; type: functional, organism-based; parameters: dose 40 mg/kg; procedure, shortened: as §5
[26] = tested on: Mus musculus; assay: Analgetic activity in albino CD-1 mouse assessed as inhibition of thermally-induced pain at 5 mg/kg, ip; type: functional, organism-based; parameters: dose 5 mg/kg; procedure, shortened: as §4
[27] = tested on: Mus musculus; assay: Antidepressant activity in albino CD-1 mouse assessed as inhibition of reserpine-induced ptosis up to 40 mg/kg, ip; type: functional, organism-based; parameters: dose 40 mg/kg; procedure, shortened: as §5

Q: For CCN(C)[C@H]1CCN([C@H]2Cc3ccccc3Sc3ccc(Cl)cc32)C1, which Activity [1] is on record?
A: Dose-dependent effect

Q: What about the TD50 [2] of the same compound?
A: 6.2 mg/kg

Q: What about the Activity [3] of the same compound?
A: Dose-dependent effect

Q: And the ED50 [3]?
A: 6.8 mg/kg

Q: What about the Activity [4] of the same compound?
A: Toxic

Q: What about the Activity [5] of the same compound?
A: inactive

Q: And the Activity [6]?
A: inactive

Q: And the Ratio [7]?
A: 0.93

Q: And the “fold change (FC)” value [8]?
A: 1.5

Q: What about the Activity [9] of the same compound?
A: 60%

Q: What about the T [10] of the same compound?
A: 5.1 °C

Q: And the Activity [11]?
A: Active

Q: What about the Time [12] of the same compound?
A: 60 min

Q: And the Activity [13]?
A: Non-toxic

Q: And the Activity [14]?
A: Active

Q: And the Activity [15]?
A: 23%

Q: What about the Activity [16] of the same compound?
A: inactive

Q: What about the Activity [17] of the same compound?
A: inactive

Q: What about the inhibition [18] of the same compound?
A: Active

Q: What about the Ratio [19] of the same compound?
A: 1.16

Q: And the Activity [20]?
A: Toxic

Q: What about the inhibition [21] of the same compound?
A: Active

Q: And the Activity [22]?
A: 93%

Q: What about the LD50 at 24 h [23] of the same compound?
A: 175 mg/kg

Q: And the inhibition at 0.5 µM [24]?
A: 40%

Q: And the Activity [25]?
A: inactive

Q: What about the Activity [26] of the same compound?
A: Active

Q: And the Activity [27]?
A: inactive

Q: Which results are given for CCN(C)[C@@H]1CCN([C@H]2Cc3ccccc3Sc3ccc(Cl)cc32)C1?
A: Activity [1]: Dose-dependent effect; TD50 [2]: 13.6 mg/kg; Activity [3]: Dose-dependent effect; ED50 [3]: 12 mg/kg; Activity [4]: Toxic; Activity [5]: inactive; Activity [6]: inactive; Ratio [7]: 0.73; fold change (FC) [8]: 1.5; T [10]: 5.1 °C; Activity [11]: Active; Time [12]: 60 min; Activity [13]: Non-toxic; Activity [14]: Active; Activity [15]: 23%; Activity [16]: inactive; Activity [17]: inactive; inhibition [18]: Active; Ratio [19]: 1.24; Activity [20]: Toxic; inhibition [21]: Active; LD50 at 24 h [23]: 186 mg/kg; inhibition at 0.5 µM [24]: 40%; Activity [25]: inactive; Activity [27]: inactive

Q: With CCN(C)[C@H]1CCN([C@@H]2Cc3ccccc3Sc3ccc(Cl)cc32)C1 as the compound, how does the Activity [1] read?
A: Dose-dependent effect

Q: What about the TD50 [2] of the same compound?
A: 12.5 mg/kg

Q: And the Activity [3]?
A: Dose-dependent effect

Q: And the ED50 [3]?
A: 12 mg/kg

Q: What about the Activity [4] of the same compound?
A: Toxic

Q: What about the Activity [5] of the same compound?
A: inactive

Q: What about the Activity ([6]; route intraperitoneal) of the same compound?
A: 27%

Q: And the Ratio [7]?
A: 1

Q: And the “fold change (FC)” value [8]?
A: 1.5

Q: What about the T [10] of the same compound?
A: 5.1 °C

Q: And the Activity [11]?
A: Active

Q: What about the Time [12] of the same compound?
A: 60 min

Q: And the Activity [13]?
A: Non-toxic

Q: What about the Activity [14] of the same compound?
A: Active

Q: And the Activity [15]?
A: 23%

Q: And the Activity [16]?
A: inactive

Q: And the Activity [17]?
A: inactive

Q: And the inhibition [18]?
A: Active

Q: What about the Ratio [19] of the same compound?
A: 1.27

Q: And the Activity [20]?
A: Toxic

Q: What about the inhibition [21] of the same compound?
A: Active

Q: And the LD50 at 24 h [23]?
A: 177 mg/kg

Q: And the inhibition at 0.5 µM [24]?
A: 40%

Q: And the Activity [25]?
A: inactive

Q: What about the Activity [27] of the same compound?
A: inactive

Q: For CCN(C)[C@@H]1CCN([C@@H]2Cc3ccccc3Sc3ccc(Cl)cc32)C1, which Activity [1] is on record?
A: Dose-dependent effect

Q: And the TD50 [2]?
A: 6.4 mg/kg

Q: What about the Activity [3] of the same compound?
A: Dose-dependent effect

Q: What about the ED50 [3] of the same compound?
A: 6.4 mg/kg

Q: And the Activity [4]?
A: Toxic

Q: What about the Activity [5] of the same compound?
A: inactive

Q: What about the Activity ([6]; route intraperitoneal) of the same compound?
A: 60%

Q: What about the Ratio [7] of the same compound?
A: 0.75

Q: And the “fold change (FC)” value [8]?
A: 1.5

Q: What about the Activity [9] of the same compound?
A: 60%

Q: What about the T [10] of the same compound?
A: 5.1 °C

Q: What about the Activity [11] of the same compound?
A: Active

Q: What about the Time [12] of the same compound?
A: 60 min

Q: And the Activity [13]?
A: Non-toxic

Q: And the Activity [14]?
A: Active

Q: And the Activity [15]?
A: 23%

Q: What about the Activity [16] of the same compound?
A: inactive

Q: What about the Activity [17] of the same compound?
A: inactive

Q: What about the inhibition [18] of the same compound?
A: Active

Q: And the Ratio [19]?
A: 1.08

Q: What about the Activity [20] of the same compound?
A: Toxic

Q: And the inhibition [21]?
A: Active

Q: And the Activity [22]?
A: 93%

Q: And the LD50 at 24 h [23]?
A: 217 mg/kg

Q: And the inhibition at 0.5 µM [24]?
A: 40%

Q: And the Activity [25]?
A: inactive

Q: What about the Activity [26] of the same compound?
A: Active

Q: And the Activity [27]?
A: inactive

From ChEMBL document CHEMBL3272322, “8-chloro-(S)- and -(R)-10-((S)-and -(R)-3'-methylethylaminopyrrolidino)- 10,11-dihydrodibenzo(b,f)thiepins. Synthesis and pharmacological studies” (J Med Chem, 1976)
